Data on six compounds can be found in ChEMBL document CHEMBL1149586 (Bioorg Med Chem, 2007).

In one experiment the target is T1, Interstitial collagenase (Homo sapiens, UniProt P03956).
T1 sequence (P03956 whole entry): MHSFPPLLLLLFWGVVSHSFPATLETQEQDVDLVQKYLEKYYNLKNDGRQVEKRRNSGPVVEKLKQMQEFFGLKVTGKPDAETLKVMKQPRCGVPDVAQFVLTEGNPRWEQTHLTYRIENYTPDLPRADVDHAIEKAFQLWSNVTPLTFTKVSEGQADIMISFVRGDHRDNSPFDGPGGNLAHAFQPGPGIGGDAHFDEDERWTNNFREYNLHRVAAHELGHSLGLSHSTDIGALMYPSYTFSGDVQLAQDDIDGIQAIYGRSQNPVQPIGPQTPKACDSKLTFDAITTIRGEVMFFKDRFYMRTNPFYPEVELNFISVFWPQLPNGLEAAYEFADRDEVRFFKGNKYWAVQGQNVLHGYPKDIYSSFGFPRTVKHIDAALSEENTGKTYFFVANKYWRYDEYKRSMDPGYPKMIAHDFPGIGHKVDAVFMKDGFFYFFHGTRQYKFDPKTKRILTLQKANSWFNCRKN
The experiment is described as follows: Inhibition of MMP1.

In experiment [1] the target is 72 kDa type IV collagenase (Homo sapiens, UniProt P08253). The experiment is described as follows: Inhibition of MMP2. In short, it runs like this: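 Incubated with compound at 1 to 5000 nM. Started with a fluorogenic quenched peptide substrate (1–10 nM). Initial hydrolysis rate, with (Vi) and without (Vo) compound, was followed by fluorescence.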
72 kDa type IV collagenase, sequence (P08253 whole entry): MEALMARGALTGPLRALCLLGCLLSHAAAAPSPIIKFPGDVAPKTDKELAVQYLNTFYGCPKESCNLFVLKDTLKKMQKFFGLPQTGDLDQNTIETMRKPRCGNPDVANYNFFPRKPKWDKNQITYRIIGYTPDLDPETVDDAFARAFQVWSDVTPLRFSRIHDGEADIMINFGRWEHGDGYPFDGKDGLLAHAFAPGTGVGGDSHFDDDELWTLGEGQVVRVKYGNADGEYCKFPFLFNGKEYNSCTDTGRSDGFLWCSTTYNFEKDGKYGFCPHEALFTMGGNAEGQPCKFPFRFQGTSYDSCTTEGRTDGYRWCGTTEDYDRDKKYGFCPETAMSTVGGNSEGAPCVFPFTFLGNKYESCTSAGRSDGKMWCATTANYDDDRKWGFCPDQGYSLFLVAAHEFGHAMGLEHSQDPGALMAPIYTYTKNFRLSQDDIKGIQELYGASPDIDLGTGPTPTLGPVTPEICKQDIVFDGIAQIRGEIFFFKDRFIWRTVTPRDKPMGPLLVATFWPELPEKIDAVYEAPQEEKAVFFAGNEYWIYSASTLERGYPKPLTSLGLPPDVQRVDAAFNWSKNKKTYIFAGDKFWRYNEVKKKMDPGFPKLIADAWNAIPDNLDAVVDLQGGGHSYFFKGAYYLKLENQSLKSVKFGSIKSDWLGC
A further experiment concerns the target Stromelysin-1 (Homo sapiens, UniProt P08254). As to the kind of experiment: Inhibition of MMP3.
Experiment [2] concerns the target Matrix metalloproteinase-9 (Homo sapiens, UniProt P14780). As to the kind of experiment: Inhibition of MMP9.
Experiment [3] deals with Matrix metalloproteinase-14 (Homo sapiens, UniProt P50281). The experiment is described as follows: Inhibition of MMP14.
For the next experiment, the target named is Neutrophil collagenase (Homo sapiens, UniProt P22894). As to the kind of experiment: Inhibition of MMP8. In short, it runs like this: (§1)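 Human recombinant pro-enzymes, freshly activated with p-aminophenylmercuric acetate at 37 °C for 2 h. Used at 0.6 nM for MMP-13 and 3.8 nM for MMP-8. Incubated with compound from 1 to 5000 nM. Assay began with addition of a fluorogenic substrate (1–10 nM). Initial rates of peptide cleavage were measured fluorimetrically, with (Vi) and without (Vo) compound.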
Neutrophil collagenase, sequence (P22894 whole entry): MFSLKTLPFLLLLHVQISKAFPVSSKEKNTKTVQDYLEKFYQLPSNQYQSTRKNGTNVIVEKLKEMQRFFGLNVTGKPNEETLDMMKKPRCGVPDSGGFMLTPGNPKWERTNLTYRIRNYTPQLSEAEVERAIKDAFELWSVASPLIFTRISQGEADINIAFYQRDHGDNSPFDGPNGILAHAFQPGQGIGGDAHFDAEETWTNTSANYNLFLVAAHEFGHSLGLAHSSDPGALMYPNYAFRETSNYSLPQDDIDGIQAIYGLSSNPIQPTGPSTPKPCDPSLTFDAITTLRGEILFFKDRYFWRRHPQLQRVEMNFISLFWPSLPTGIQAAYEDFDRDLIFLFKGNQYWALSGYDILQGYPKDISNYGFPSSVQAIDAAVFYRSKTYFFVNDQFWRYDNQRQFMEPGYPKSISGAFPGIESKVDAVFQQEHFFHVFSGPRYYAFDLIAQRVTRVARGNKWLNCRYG

Another experiment deals with Collagenase 3 (Homo sapiens, UniProt P45452). As to the kind of experiment: Inhibition of MMP13. The method in brief: as §1

Matrix metalloproteinase-9, sequence (P14780 whole entry): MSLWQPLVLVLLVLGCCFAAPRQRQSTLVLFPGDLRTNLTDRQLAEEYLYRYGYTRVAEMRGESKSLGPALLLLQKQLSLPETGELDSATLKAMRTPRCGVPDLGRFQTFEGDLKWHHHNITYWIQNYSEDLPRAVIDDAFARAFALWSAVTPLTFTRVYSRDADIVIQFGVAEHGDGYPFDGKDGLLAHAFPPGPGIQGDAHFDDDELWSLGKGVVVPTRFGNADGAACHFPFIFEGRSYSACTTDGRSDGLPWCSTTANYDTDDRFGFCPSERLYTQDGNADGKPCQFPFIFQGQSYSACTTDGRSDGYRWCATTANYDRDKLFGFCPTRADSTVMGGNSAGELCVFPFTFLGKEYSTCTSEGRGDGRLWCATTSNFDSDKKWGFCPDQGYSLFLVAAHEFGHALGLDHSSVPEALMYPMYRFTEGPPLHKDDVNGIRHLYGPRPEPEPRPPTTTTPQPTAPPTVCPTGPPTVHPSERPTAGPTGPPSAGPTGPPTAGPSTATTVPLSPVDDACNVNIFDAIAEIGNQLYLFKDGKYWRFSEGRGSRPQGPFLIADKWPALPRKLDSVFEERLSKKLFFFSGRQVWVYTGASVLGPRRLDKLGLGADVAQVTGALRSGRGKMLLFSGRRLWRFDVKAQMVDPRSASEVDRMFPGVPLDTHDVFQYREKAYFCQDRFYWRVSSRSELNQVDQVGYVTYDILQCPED
Stromelysin-1, sequence (P08254 whole entry): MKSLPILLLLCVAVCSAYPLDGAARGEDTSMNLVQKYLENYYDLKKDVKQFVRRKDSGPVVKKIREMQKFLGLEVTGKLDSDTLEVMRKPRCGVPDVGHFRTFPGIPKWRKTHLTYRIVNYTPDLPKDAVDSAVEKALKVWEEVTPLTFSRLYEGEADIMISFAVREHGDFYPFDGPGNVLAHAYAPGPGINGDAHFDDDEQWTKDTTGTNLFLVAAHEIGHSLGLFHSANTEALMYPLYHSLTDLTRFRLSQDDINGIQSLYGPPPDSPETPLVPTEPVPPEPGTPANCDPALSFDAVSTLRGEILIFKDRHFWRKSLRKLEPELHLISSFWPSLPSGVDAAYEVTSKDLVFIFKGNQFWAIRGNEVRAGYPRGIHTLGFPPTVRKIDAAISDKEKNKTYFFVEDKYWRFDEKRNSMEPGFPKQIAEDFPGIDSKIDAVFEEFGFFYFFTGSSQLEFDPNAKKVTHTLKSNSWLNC

Consider `CCCCCC/C=C(\CC(=O)NO)C(=O)N[C@@H](Cc1c[nH]c2ccccc12)C(=O)NC`, for which the concentration for half-maximal inhibition (IC50) – broadly, the concentration needed to halve the response being measured – on Interstitial collagenase is 32000 nM; in experiment [1], 123 nM; on Stromelysin-1 it was more than 10 µM; in experiment [2] it was more than 10000 nM; in experiment [3] it was 2660 nM; at Neutrophil collagenase, 101 nM. The same compound returned an IC50 on Collagenase 3 of 122 nM.

Take `C/C=C/C=C(\CC(=O)NO)C(=O)N[C@@H](Cc1c[nH]c2ccccc12)C(=O)NC`: the IC50 against Interstitial collagenase turned out to be 984 nM; in experiment [1], 78500 nM; on Stromelysin-1, 8.61 µM; in experiment [2], 974 nM; in experiment [3], 913 nM.

`CNC(=O)[C@H](Cc1c[nH]c2ccccc12)NC(=O)/C(=C/C=C/c1ccccc1)CC(=O)NO`: the IC50 was found to be 1240 nM against Interstitial collagenase; 120 nM in experiment [1]; 21 µM on Stromelysin-1; 38 nM in experiment [2]; 2490 nM in experiment [3].

In the case of `CNC(=O)[C@H](Cc1c[nH]c2ccccc12)NC(=O)/C(=C/CCc1ccccc1)CC(=O)NO`, the IC50 at Interstitial collagenase stood at 9130 nM; in experiment [1], 280 nM; at Stromelysin-1, 1.92 µM; in experiment [2], 45 nM; in experiment [3], 53100 nM.

As for `CNC(=O)[C@H](Cc1c[nH]c2ccccc12)NC(=O)/C(=C/C(C)C)CC(=O)NO`, the IC50 against Interstitial collagenase came out at 18 nM; in experiment [1], 9.2 nM; in experiment [2], 17 nM; in experiment [3] it was 10 nM.

In turn, `CNC(=O)[C@H](Cc1c[nH]c2ccccc12)NC(=O)[C@@H](CC(=O)NO)CC(C)C` [ILOMASTAT] gave an IC50 in experiment [3] of 13.4 nM.
